Assay results taken from ChEMBL document CHEMBL4513216, “Probing the Open Global Health Chemical Diversity Library for Multistage-Active Starting Points for Next-Generation Antimalarials” (ACS Infect Dis, 2020).

Test: Toxicity liver stage against HepG2, at 10uM
Format: cell-based
Parameters: test concentration 10 uM, cell line HepG2-A16-CD81EGFP
Settings: human, HepG2-A16-CD81EGFP cells; read-out: INHIBITION
Outline: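 Uninfected HepG2-A16-CD81EGFP cells, 3 × 10^3 per well, 1536-well, plated on prespotted compound at 10 μM final, parasite-free screening media added to match infected plates; puromycin 10 μM positive, DMSO 0.5% negative; run in parallel with 48 h PbLuc assay at 37 °C, 5% CO2; viability by CellTiter-Glo luminescence, normalized to controls.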

SMILES	cytotoxicity at 10 µM
Nc1cc2c(nn1)CCN(C(=O)C1CCc3ccccc31)C2 (configuration not stated)	-6.58%
CN(C)C(C(=O)NCC1(Cn2cccn2)CC1)c1ccc(F)cc1 (configuration not stated)	3.65%
O=C(NCCCN1CCCCCC1=O)c1n[nH]c(=O)c2ccccc12	-12.3%
O=C1CC(c2ccc(O)cc2)c2c(c(C(=O)O)cn2-c2ccccc2)N1 (configuration not stated)	-4.99%
O=c1[nH]c(N2CCCCC2)nc2c1CCN(Cc1cccnc1)C2	-3.07%
Cc1cc(C)n(CCNc2ncnc3c2NC(=O)CN3)n1	6.61%
CC(=O)N1C[C@H]2CC[C@@H](C1)N(S(=O)(=O)c1ccc(F)cc1Cl)C2	-0.756%
Cc1cc(Nc2ccccn2)nc(C2CCCN(CCO)C2)n1 (configuration not stated)	1.26%
Cc1nnc(CSc2ccccn2)o1	14.3%
Cc1nnc(SCC(=O)Nc2csc3nc(=O)c(C)nn23)s1	10.8%
O=C(COc1ccc(Cl)cc1)N1CCOCC1c1ncon1 (configuration not stated)	-21%
O=C(Cc1ccsc1)NCC1OCCc2cn(CC3CC3)nc21 (configuration not stated)	9.77%
CC1CN(c2ncnc3cccc(F)c23)CCO1 (configuration not stated)	16.1%
CC(CNC(=O)c1ccon1)Oc1cccc(Br)c1 (configuration not stated)	-1.52%
Cc1nc(C)n(CC2CCCN(CCc3ccccn3)C2)n1 (configuration not stated)	-1.59%
CCc1nc(C2CCCN2CC(=O)Nc2cc(C)nn2C)no1 (configuration not stated)	-7.82%
Cc1cnc(N2CC[C@@H](N3CCOCC3)[C@@H]2Cc2ccncc2)nc1	4.47%
CCc1nc(CN2CCc3c(ncn3C3CC3)C2)cs1	-1.59%
CCN(Cc1ccncc1)c1cc(C2CCCNC2)nc(C)n1 (configuration not stated)	-5.21%
COCCC(C)NC(=O)N1CCC(n2ccc(C(F)(F)F)n2)CC1 (configuration not stated)	-3.9%
CCN(CC)C(=O)c1nnsc1-c1ccccc1	1.88%

SMILES	cytotoxicity at 10 µM
CN1CCN(c2cc(CNC(=O)c3ccsc3)ccn2)CC1	-7.27%
Cc1ccccc1OCC1CCCN(C(=O)Cc2c[nH]c(=O)[nH]c2=O)C1 (configuration not stated)	-136%
CC(C)[C@H](N)c1nnc(SCC(=O)Nc2ccc(Br)cc2)o1	-5.15%
Cc1nc(NC(=O)c2c(-n3cnnn3)sc3c2CCC3)sc1C	5.95%
CNC(=O)CNC(=O)Nc1ccc(F)c(Br)c1	7.92%
CC(C)N(C)C(=O)C1CCC(=O)N(CCc2cccc(F)c2)C1 (configuration not stated)	-4.57%
CCn1cc(NC(=O)C2CCN(CC(=O)N3CCOCC3)CC2)cn1	-3.46%
Cc1cc(C(=O)N2CC[C@@H](N(C)C)[C@@H]2Cc2ccccc2)no1	-0.567%
CCn1cnnc1C1CCN(C(=O)c2cc3c(s2)CCCC3)CC1	-1.76%
N#CC1CCCN(c2ncnc3c2CCN(Cc2ccccc2)CC3)C1 (configuration not stated)	-3.64%
Cn1cc(CN(Cc2ccccc2)Cc2ccccn2)cn1	19.1%
Cc1cccnc1CC(C)NC1Cc2ccccc2C1 (configuration not stated)	4.69%
Cc1ccc(F)c(NS(=O)(=O)c2cc3c(c(C(=O)O)c2)OCCO3)c1	-5.32%
Cc1cccc2c1cnn2CCCNC(=O)c1ccnn1C	13.4%
Cc1[nH]ccc1C(=O)N(C)C1CC(=O)N(Cc2ccccc2)C1=O (configuration not stated)	8.76%
CN1CCN(C(=O)c2n[nH]c3c2CN(C2CCOC2)CC3)CC1 (configuration not stated)	1.52%
Cc1cc(OC(F)F)c(C(=O)N2CC[C@H](O)C2)s1	9.67%
COc1ncccc1CN1C[C@@H]2COC[C@]2(CNC(=O)c2ccno2)C1	8.07%
COCC(=O)N1CC[C@]2(O)CCN(Cc3cccnc3OC)C[C@@H]2C1	8.72%
NC(=O)c1ccc(S(=O)(=O)NC(=O)COc2ccc3c(c2)CCC3)cc1	-2.27%
CCn1cnnc1C1CCN(C(=O)c2ccc3cc[nH]c3c2)CC1	5.16%

SMILES	cytotoxicity at 10 µM
CCN1CC(NC(=O)Nc2nc(C)n(C(C)C)n2)CC1=O (configuration not stated)	-5.58%
O=C(NC1CCN(CC2CCCC2)C1)N1CCC(OCC2CC2)CC1 (configuration not stated)	9.86%
O=C1CN(S(=O)(=O)CC(F)(F)F)CC(O)CN1CCCc1ccccc1 (configuration not stated)	-7.99%
Cc1nc(N2CCCC2)nc2c1CCN(Cc1ccsc1)CC2	-106%
CC(C)c1noc(CN2CCN(C(=O)c3cccc(F)c3)CC2)n1	-4.27%
CCc1ncncc1C(=O)N1CCN(Cc2ccco2)CC1	-4.91%
O=C1CC2(CNCCN(C(=O)Nc3ccccc3)C2)CN1 (configuration not stated)	2.23%
CC(C)c1noc(C2CCCN2S(=O)(=O)N2CCCCCC2)n1 (configuration not stated)	4.73%
CC(C)Cc1ncc2c(n1)CN(C(=O)Cn1c(=O)oc3ccccc31)C2	-36.2%
CCS(=O)(=O)NCCNCc1ccc(Cl)c2cccnc12	-0.969%
CN(C)CC1CN(c2cnc3ccccc3n2)CCO1 (configuration not stated)	-9.93%
Cc1cc(N2CCN(C(=O)Cc3c(C)nc(C)[nH]c3=O)CC2)cc(C)n1	9.66%
O=C(Nc1cccc(CNCc2cccnc2)c1)C1CCCC1	-9.27%
COc1cccc(NC(=O)N(CCO)C2CCc3ccccc32)c1 (configuration not stated)	-1.08%
Cc1ccc(F)c(OC2(C(=O)O)CCN(C(=O)c3ccco3)CC2)c1	5.99%
COCc1cnc2n1CCN(C(=O)c1oc3ccccc3c1C)C2C (configuration not stated)	-104%
CCOc1ccccc1C(CC(=O)N(C)c1ccccc1)NC(C)=O (configuration not stated)	-8.28%
O=C(CCCc1cn[nH]c1)N1CCOCC(O)C1 (configuration not stated)	-23%
CC(C)c1cc(C2CCN(C(=O)Cn3cncn3)CC2)[nH]n1	3.65%
O=S(=O)(NC1CCCCC12OCCO2)c1ccc2c(c1)OCCO2 (configuration not stated)	-0.839%
COc1c(C)cnc(CN(C)C(=O)c2ccccc2F)c1C	-9.11%

SMILES	cytotoxicity at 10 µM
CS(=O)(=O)N1CCCC12CCCN(c1nccs1)C2 (configuration not stated)	4.92%
CN1CCN(C(=O)c2cccc(OCc3cscn3)c2)CC1	-6.18%
O=C(c1cnccn1)N1CCc2c(COCC3CC3)cncc2C1	-72.4%
CCC(=O)N1CCCCC1c1nc(O)c2c(n1)CN(C(=O)C1CC1)CC2 (configuration not stated)	1.23%
O=C1CN(C(=O)c2nnn(-c3ccc(C(F)(F)F)cc3)n2)CCN1	-2.77%
CCc1nc(CN2CCCN(c3ncnc4ccsc34)CC2)no1	64.5%
CN(C)CC1CN(Cc2c(Cl)ccc3cccnc23)CCO1 (configuration not stated)	4.2%
CC(C)CC(C)NCCCN1CCCN(C)CC1 (configuration not stated)	24.7%
CNC(=O)C1Cn2ccnc2C2(CCN(Cc3cccnc3)CC2)O1 (configuration not stated)	-3.37%
COCCN1CCc2cc(C(=O)O)c(NCC3CC3)nc2CC1	4.21%
N#Cc1ccc(F)c(CN2CCCC2Cn2cccn2)c1 (configuration not stated)	-7.69%
O=C(c1ccc(-c2cccc3c2CCNC3)o1)N1CCCCC1	3.67%
COCC(=O)N1CCC(=O)N(C2CCCC2)Cc2cc(F)ccc21	-3.3%
O=C1NC2(CCCN(C(=O)CCn3cccn3)C2)Oc2ccccc21 (configuration not stated)	-6.19%
COCCN1C[C@@H]2[C@@H](OC)CCN(Cc3ccc(C)o3)[C@@H]2C1	-4.42%
Cc1cc(NS(=O)(=O)c2cccs2)ccc1-n1cccc1C(=O)O	-2.68%
COc1ccc(CN2CCN(C3CCc4ccccc4C3)CC2)cc1O (configuration not stated)	-6.55%
O=C1NCC2(CCCN(Cc3ccc(F)cc3)C2)Oc2ccccc21 (configuration not stated)	-12.8%
O=C(C1CCOC1)N1CCN(Cc2ccc3c(c2)CCO3)CC1 (configuration not stated)	0.28%
